Twelve compounds from ChEMBL document CHEMBL1122866, “3-Phenyl-1-indanamines. Potential antidepressant activity and potent inhibition of dopamine, norepinephrine, and serotonin uptake” (J Med Chem, 1985) can be followed below.

Holding throughout (format): functional
The target of assay [1] is Norepinephrine transporter (Rattus norvegicus, UniProt Q9WTR4). Kind of assay: Inhibition of noradrenaline uptake in rat synaptosomal fraction. An outline of the steps:
(§1)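 Synaptosomal uptake of DA, NE or 5-HT measured. The IC50 is in nM and is the mean of at least two determinations, each using five test concentrations in triplicate.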

Assay [2] addresses Sodium-dependent dopamine transporter (Rattus norvegicus, UniProt P23977). Kind of assay: Inhibition of dopamine uptake in rat synaptosomal fraction.
The species named for assay [3] is Mus musculus. Kind of assay: Antagonistic activity against tetrabenazine-induced ptosis in mice. A digest of the protocol: (§2)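 Mice dosed intraperitoneally; the result is reported as the ED50 in μmol/kg with a range in parentheses. Test compounds are racemates of >95% isomeric purity by TLC.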
Assay [4] addresses Sodium-dependent serotonin transporter (Rattus norvegicus, UniProt P31652). Kind of assay: Inhibition of 5-HT uptake in rat synaptosomal fraction. A digest of the protocol:
as §1

The species named for assay [5] is Mus musculus. Kind of assay: Compound was tested for antagonistic activity against 5-HTP-induced potentiation in mice. An outline of the steps: as §2
The species entered for assay [6] is Mus musculus. Kind of assay: Antagonistic activity against 5-HTP induced potentiation in mice. A digest of the protocol:
as §2

The species entered for assay [7] is Mus musculus. Kind of assay: Antagonistic activity against tetrabenazine-induced ptosis in mice. The following applies: Mus musculus; read-out: ED50. An outline of the steps:
as §2

For orientation: IC50 means the concentration at which inhibition is half-maximal. A higher IC50 goes with a need for much substance.

Sodium-dependent serotonin transporter, sequence (P31652 whole entry): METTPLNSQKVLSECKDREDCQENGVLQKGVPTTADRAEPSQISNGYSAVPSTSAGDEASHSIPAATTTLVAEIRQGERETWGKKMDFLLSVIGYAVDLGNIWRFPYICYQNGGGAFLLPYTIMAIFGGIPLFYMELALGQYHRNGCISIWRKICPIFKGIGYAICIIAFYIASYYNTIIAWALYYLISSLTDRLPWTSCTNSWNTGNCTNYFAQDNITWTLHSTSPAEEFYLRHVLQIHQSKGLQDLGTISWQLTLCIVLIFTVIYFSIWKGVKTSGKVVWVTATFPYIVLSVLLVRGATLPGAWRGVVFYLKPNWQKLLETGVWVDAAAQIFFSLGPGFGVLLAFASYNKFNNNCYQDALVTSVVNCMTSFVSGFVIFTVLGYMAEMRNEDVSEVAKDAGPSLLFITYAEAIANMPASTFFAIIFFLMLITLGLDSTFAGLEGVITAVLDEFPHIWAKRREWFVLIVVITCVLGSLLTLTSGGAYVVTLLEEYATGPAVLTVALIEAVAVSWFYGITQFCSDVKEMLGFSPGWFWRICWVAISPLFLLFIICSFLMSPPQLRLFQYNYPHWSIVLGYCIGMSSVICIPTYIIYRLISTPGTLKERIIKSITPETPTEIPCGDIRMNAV
Sodium-dependent dopamine transporter, sequence (P23977 whole entry): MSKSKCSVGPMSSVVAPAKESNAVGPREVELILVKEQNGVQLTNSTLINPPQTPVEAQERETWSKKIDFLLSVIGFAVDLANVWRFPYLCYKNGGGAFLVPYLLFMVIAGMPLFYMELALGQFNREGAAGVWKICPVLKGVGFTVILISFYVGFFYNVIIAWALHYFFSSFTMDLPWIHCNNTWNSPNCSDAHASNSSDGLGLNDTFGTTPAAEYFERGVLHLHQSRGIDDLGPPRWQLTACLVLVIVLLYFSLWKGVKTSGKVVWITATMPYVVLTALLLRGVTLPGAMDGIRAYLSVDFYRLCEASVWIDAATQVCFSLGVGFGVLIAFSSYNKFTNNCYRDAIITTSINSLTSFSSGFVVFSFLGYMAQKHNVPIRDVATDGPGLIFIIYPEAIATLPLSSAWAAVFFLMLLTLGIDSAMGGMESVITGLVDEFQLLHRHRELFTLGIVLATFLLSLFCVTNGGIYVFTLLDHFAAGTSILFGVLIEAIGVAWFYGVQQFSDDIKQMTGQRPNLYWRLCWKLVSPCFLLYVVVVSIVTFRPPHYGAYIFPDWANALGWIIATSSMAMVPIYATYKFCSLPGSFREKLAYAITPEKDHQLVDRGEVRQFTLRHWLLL
Norepinephrine transporter, sequence (Q9WTR4 whole entry): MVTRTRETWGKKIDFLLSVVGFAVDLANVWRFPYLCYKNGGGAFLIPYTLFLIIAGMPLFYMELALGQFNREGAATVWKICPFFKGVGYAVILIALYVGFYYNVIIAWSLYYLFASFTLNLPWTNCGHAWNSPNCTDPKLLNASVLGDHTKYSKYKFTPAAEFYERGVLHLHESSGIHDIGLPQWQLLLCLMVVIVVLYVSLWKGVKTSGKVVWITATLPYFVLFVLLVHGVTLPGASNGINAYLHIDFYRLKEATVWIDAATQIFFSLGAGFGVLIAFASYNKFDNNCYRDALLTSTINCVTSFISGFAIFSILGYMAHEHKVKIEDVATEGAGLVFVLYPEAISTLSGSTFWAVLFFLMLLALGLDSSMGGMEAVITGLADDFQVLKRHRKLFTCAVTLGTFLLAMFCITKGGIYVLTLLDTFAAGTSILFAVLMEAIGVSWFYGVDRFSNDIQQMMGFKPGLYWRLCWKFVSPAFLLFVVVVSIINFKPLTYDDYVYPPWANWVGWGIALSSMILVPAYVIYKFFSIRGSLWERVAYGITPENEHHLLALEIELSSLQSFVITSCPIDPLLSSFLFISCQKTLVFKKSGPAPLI

As for `CNC1CC(c2ccc(Cl)c(Cl)c2)c2ccc(O)cc21` (stereo in doubt; 54), the IC50 worked out at 0.82 nM in assay [1], 0.52 nM in assay [2] and 2.5 nM in assay [4]. In addition, the ED50 in assay [3] was determined as 21 µM/kg.
In assay [2], `CN1CCN(C2CC(c3ccc(Cl)c(Cl)c3)c3ccccc32)CC1` (stereo in doubt; 101) yielded an IC50 of 11 nM. Also, the ED50 in assay [3] was 48 µM/kg; in assay [5] (Mus musculus, read-out: ED50), 97 µmol/kg.
On to `CN(C)C1CC(c2ccc(Cl)c(Cl)c2)c2ccc(O)cc21` (centres undefined), for which the values for the half-inhibitory concentration (IC50) in assay [1], in assay [2] and in assay [4] were 16 nM, 7.9 nM and 0.37 nM, respectively. Also, the ED50 in assay [3] (Mus musculus, read-out: ED50) was found to be 22 µmol/kg.
Turning to `CNC1CC(c2ccc(Cl)c(Cl)c2)c2ccc(OC)cc21` (centres undefined), the concentration for half-maximal inhibition (IC50) in assay [1] turned out to be 0.67 nM; in assay [2], 2.5 nM; in assay [4] it was 0.62 nM. Besides, the ED50 stood at 7 µM/kg in assay [3] and 14 µM/kg in assay [5].
Regarding `CNC1CC(c2ccc(Cl)c(Cl)c2)c2ccc(OC)cc21.Cl` (centres undefined), the half-inhibitory concentration (IC50) in assay [1] was 19 nM; in assay [2], 19 nM; in assay [4] it was 0.53 nM. For the same compound, the ED50 came out at 14 µmol/kg in assay [3] (Mus musculus, read-out: ED50) and 2.9 µM/kg in assay [5].
`CN1CCN(C2CC(c3ccc(Cl)c(Cl)c3)c3ccccc32)CC1` (single isomer, unassigned; (-)) yielded an IC50 in assay [2] of 10 nM. In assay [3], this compound returned an ED50 of 26 µM/kg.
`CNC1CC(c2ccc(Cl)c(Cl)c2)c2ccc(O)cc21` (stereo in doubt; 80): the IC50 in assay [1] was 6.3 nM; in assay [2], 4.1 nM; in assay [4], 0.11 nM. Also, the ED50 in assay [3] (Mus musculus, read-out: ED50) is 15 µmol/kg; in assay [5] (Mus musculus, read-out: ED50), 59 µmol/kg.
As to `COc1ccc2c(c1)C(N(C)C)CC2c1ccc(Cl)c(Cl)c1` (stereo in doubt; 53), the IC50 in assay [1] was 16 nM; in assay [2], 10 nM; in assay [4] it was 1.6 nM. In addition, the ED50 in assay [3] amounted to 33 µM/kg; in assay [5], 14 µM/kg.
Take `CNCCCC1(c2ccccc2)OC(C)(C)c2ccccc21` (centres undefined) [TALOPRAM]: the IC50 in assay [1] turned out to be 2.9 nM; in assay [2], 44000 nM; in assay [4], 1400 nM. The ED50 in assay [3] (Mus musculus, read-out: ED50) was 1.2 µmol/kg; in assay [5] (Mus musculus, read-out: ED50), 44 µmol/kg.
With `CN1CCN(C2CC(c3ccc(Cl)c(Cl)c3)c3ccccc32)CC1` (stereo in doubt; 102), 4.4 nM corresponded to half-maximal inhibition in assay [2] (IC50). Besides, the ED50 in assay [3] amounted to 100 µM/kg.
`COc1ccc2c(c1)C(N(C)C)CC2c1ccc(Cl)c(Cl)c1` (stereo in doubt; 79): the figures for the half-inhibitory concentration (IC50) in assay [1], in assay [2] and in assay [4] were 3 nM, 15 nM and 2 nM, respectively. The ED50 in assay [3] (Mus musculus, read-out: ED50) worked out at 34 µmol/kg; in assay [5] (Mus musculus, read-out: ED50) it was 7.4 µmol/kg.
As for `OCCNC1CC(c2ccc(Cl)c(Cl)c2)c2ccccc21` (centres undefined), the ED50 in assay [6] is more than 111 µmol/kg; in assay [3] (Mus musculus, read-out: ED50), 75 µmol/kg; in assay [7] it was more than 111 µmol/kg; in assay [5] (Mus musculus, read-out: ED50) it was 171 µmol/kg.
